Assay outcomes from PubChem BioAssay.
Only some compounds are listed: those with a hit (about 8.7% of all), similar ones and a draw of the others.
Pyk2 oligo antag = antagonists of Pyk2 self-association, primary screen, Q293 cells, FERM NanoBiT luminescence, HTS | stronger effect = lower value | z-score (the deposit names both 25 µM and 10 µM) | hit rate 0.83% among 99,000;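 active means Z-score of -3 or lower, scaled per plate to the spread of control and sample wells; inactive means z-score above -3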;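 further: negative z-score means lost luminescence so less FERM oligomerization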
Target sequence (Q14289 whole entry, looked up): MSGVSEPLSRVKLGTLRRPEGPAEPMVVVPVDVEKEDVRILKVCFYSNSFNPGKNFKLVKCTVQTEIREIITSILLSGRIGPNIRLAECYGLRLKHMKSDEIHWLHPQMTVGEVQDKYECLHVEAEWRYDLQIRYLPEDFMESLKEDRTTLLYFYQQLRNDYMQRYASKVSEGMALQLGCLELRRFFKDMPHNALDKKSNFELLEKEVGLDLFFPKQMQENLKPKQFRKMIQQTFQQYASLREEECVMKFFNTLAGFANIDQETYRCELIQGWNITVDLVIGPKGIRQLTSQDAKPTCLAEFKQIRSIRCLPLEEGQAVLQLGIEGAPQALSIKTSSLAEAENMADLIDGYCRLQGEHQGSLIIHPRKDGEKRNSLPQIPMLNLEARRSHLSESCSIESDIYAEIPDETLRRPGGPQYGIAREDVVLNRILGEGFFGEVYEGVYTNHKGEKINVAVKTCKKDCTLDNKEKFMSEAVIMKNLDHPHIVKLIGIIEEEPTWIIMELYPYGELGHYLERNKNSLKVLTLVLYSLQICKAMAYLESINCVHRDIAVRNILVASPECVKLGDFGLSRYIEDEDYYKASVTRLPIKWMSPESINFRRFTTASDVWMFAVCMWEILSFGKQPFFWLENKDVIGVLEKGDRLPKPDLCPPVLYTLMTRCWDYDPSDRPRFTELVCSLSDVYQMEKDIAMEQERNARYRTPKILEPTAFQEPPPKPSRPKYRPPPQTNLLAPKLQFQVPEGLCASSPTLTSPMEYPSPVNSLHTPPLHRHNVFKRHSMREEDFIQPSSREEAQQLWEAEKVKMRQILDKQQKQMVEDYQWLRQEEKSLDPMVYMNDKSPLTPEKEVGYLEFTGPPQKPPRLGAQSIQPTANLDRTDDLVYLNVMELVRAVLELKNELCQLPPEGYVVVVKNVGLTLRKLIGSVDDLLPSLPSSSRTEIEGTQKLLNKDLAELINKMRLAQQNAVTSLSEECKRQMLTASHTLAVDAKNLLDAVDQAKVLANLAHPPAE
Cav32 inh = Cav3.2 calcium influx blockers – cell-based, Fluo-4 calcium fluorescence, FDSS, MLSMR library, primary screen; Voltage-dependent T-type calcium channel subunit alpha-1H (Homo sapiens), O95180; B-score at 10 µM; hit rate 4% among 100,000; AID 449739, 2010; Cav3.2-expressing cells; stronger effect = lower value;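 active means single-dose well whose peak fluorescence ratio is a statistical outlier from its plate by either plate-standardised score or position-corrected B-score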
Ecoli WT expand = growth inhibitors of wild-type E. coli, primary screen, strain BW25113, expanded library, OD600. OD600 absorbance. growth inhibition, % at 100 µM. hit rate 0.15% among 98,000. AID 710, 2007;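 active means growth inhibition above about 50% at one test dose, limit read from the data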;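 further: growth measured after 20 h incubation at 37 °C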
tolC growth inh = growth inhibitors of E. coli tolC mutant, primary screen, strain BW25113 ΔtolC::kan, 384-well; AID 573, 2007; OD615; growth inhibition, % at 10 µM (by protocol); hit rate 2.2% among 65,000;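 active means growth inhibition at or above a cutoff equal to the mean over every tested compound plus 3 SD, cut at about 60% in these data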;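 further: growth measured after 20 h incubation at 37 °C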
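Assay system: tolC-deleted E. coli BW25113. Medium: kanamycin-containing LB broth (50 µg/mL). Dosing: 10 µM final, single dose. Timing: bacterial growth with compound for 20 h at 37 °C. Detection: A615 absorbance measurement. Read-out basis: growth inhibition in percent.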
PostGolgi ctrl = growth inhibition of yeast control strain, primary screen, counter-screen for post-Golgi transport modulator project; efflux-deficient yeast background strain, growth absorbance A615, 16 h; hit rate 5% among 98,000; inhibition, % at 10 µM
PostGolgi yeast = phenotypic screen on post-Golgi transport, primary screen; post-Golgi transport phenotypic cell assay; inhibition, % at 10 µM; hit rate 0.9% among 98,000; AID 739, 2007;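 further: yeast cells grown in 1536-well plates; yeast grown about 18 h at 30C before absorbance read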
A number is an active result; n = inactive; x = no result given. Unless noted, no stated cut-off is given here; in the data, active means inhibition above about 30%; inactive means the rest.

SMILES	Pyk2 oligo antag	Cav32 inh	Ecoli WT expand	tolC growth inh	PostGolgi ctrl	PostGolgi yeast
O=c1cc(CSc2ccc(Cl)cc2)nc(N2CCCCC2)[nH]1	n	n	n	n	n	n
O=C(Nc1nccs1)c1cc2sccc2n1Cc1ccc(Cl)cc1	x	n	n	x	n	n
COc1cc(C(=O)NCc2cccc3ccccc23)cc(Cl)c1OC	n	n	n	x	39	n
O=C(C#Cc1ccccc1)c1ccc([N+](=O)[O-])cc1	n	n	n	x	36	n
Fc1ccc(C(c2nnnn2C2CCCC2)N(Cc2ccco2)CC2CCCO2)cc1 (configuration not stated)	n	-3.96	n	x	n	n
CCN1C(=O)/C(=C/c2nc3ccccc3c(=O)n2-c2ccccc2)c2ccccc21	-3.18	n	n	x	n	n
Cc1ccc2nc(N3CCN(C=O)CC3)nc(-c3ccccc3)c2c1	n	n	x	x	x	x
COc1ccc(NC(=O)CSc2nnc(Cc3cccn3C)n2-c2ccc(C)cc2)cc1OC	n	n	n	n	n	n
Cc1cc(C)nc(NCCCc2ccccc2)n1	n	n	n	n	n	n
CCOC(=O)C1=C(CSc2nc(-c3ccncc3)ccc2C#N)OC(N)=C(C#N)C1c1ccc(OC)cc1 (configuration not stated)	n	n	n	x	n	n
COc1ccc(S(=O)(=O)N2CCCC(C(=O)N3CCOCC3)C2)cc1C (configuration not stated)	n	n	n	n	n	n
Clc1ccc(-c2nc3cnccn3c2Nc2ccc3c(c2)OCO3)cc1	x	n	n	x	38	n
O=C1CCCC2=C1C(c1ccsc1)CC(=O)N2c1nnc(SCc2ccccc2)s1 (configuration not stated)	x	-5.48	n	x	37.3	n
COC(=O)C1=C(C(=O)OC)[C@@H]2N(Cc3ccccc3)c3ccccc3[C@@]23C[C@@H](C(=O)OC)N(C(=O)c2cc(C)oc2C)C3=N1	x	-3	x	x	x	x
COc1ccc2c(c1)c(=O)oc1cc(OCC(=O)N3CCCC(C)C3)ccc12 (configuration not stated)	n	x	n	n	59.2	n
Cc1csc(NC(=O)CSc2nnc3ncccn23)n1	n	n	n	n	n	n
Cc1ccc(S(=O)(=O)N(CCC#N)CCN2CCCC2)cc1	n	n	n	n	30.2	n
COc1ccccc1-c1nnc(SCC(=O)NCc2c(C)c(Cl)cc(C(C)C)c2O)o1	n	x	n	n	n	n
CCCCOP(=O)(OCCCC)C1(NS(=O)(=O)c2ccccc2)C=CC(=O)c2ccccc21 (configuration not stated)	n	n	n	x	n	n
O=C(Nc1ccccc1)c1ccc(-c2ccc(Br)cc2)o1	n	-5.3	x	x	x	x
Cc1cccn2c(=O)c3cc(C(=O)N4CCc5ccccc54)n(C)c3nc12	x	x	x	n	x	x
CCOC(=O)c1ccc(NC(=O)NC2CC3CCC(C2)N3Cc2nnnn2Cc2ccco2)cc1 (configuration not stated)	n	-6.07	n	x	n	n
CCCn1c(N2CCN(CC(=O)Nc3ccc4c(c3)OCCO4)CC2)nc2ccccc21	n	-4.54	n	n	n	n
COc1ccc2c(c1)CC/C(=C\C=C\c1ccccc1OC)C2=O	n	n	x	x	x	x
COc1ccc2c(c1)C(=O)/C(=C/C=C/c1ccccc1)CC2	n	-4.69	x	x	x	x
SMILES	Pyk2 oligo antag	Cav32 inh	Ecoli WT expand	tolC growth inh	PostGolgi ctrl	PostGolgi yeast
COC(=O)c1c(C)nc(C)c2c(=O)oc3ccccc3c12	n	n	n	n	42.2	n
CCN(Cc1ccncc1)C(=O)C1CCN(S(=O)(=O)c2cccs2)CC1	n	n	n	x	n	n
CC(C)C(=O)N1CCC(CN=CC2=C(O)CC(C)(C)CC2=O)CC1	n	n	x	x	x	x
O=C(c1cnc(N2CCN(c3ncccn3)CC2)c2ccccc12)N1CCN(c2ncccn2)CC1	n	x	n	n	n	n
CSCCOC(=O)C1=C(C)NC(=O)CC1c1ccccc1Cl (configuration not stated)	n	n	n	62	n	n
CCn1c(CNc2ccc(F)cc2)nnc1SCC(=O)Nc1ccc(OC)cc1OC	n	n	n	n	n	n
Cc1cccc(-c2noc(CCCC(=O)Nc3cccnc3)n2)c1	n	x	n	n	n	n
O=C(NCc1ccco1)c1ccc(Cn2c(=O)c3ccccc3n(Cc3cccc(Cl)c3)c2=O)cc1	n	n	n	x	n	n
Fc1ccc(-n2c(Cc3ccccc3)nnc2SCc2nc(-c3cccs3)no2)cc1	n	n	n	69.6	33.5	n
Nc1c(C(=O)OCC2CCCO2)c2nc3ccccc3nc2n1-c1ccc2c(c1)OCCO2 (configuration not stated)	x	n	n	n	n	43
CCn1c(SCc2nc(-c3ccc(OC)c(OC)c3)no2)nnc1-c1cccs1	n	n	n	n	n	n
COC(=O)C(C)N(C(=O)c1ccc(C(=O)c2ccccc2)cc1)c1c(C)cccc1C (configuration not stated)	n	-4.5	n	x	n	n
CC1=C(C)CS(=O)N(S(=O)(=O)c2ccccc2)C1 (configuration not stated)	n	-7.88	n	x	n	n
Cc1csc(NC(=O)c2ccccc2O)n1	n	n	n	n	n	n
CC(C)CCn1c(Oc2ccccc2Cl)nc2c1c(=O)n(C)c(=O)n2C	n	-4.9	n	x	32	n
Cc1cc(C)nc(NC(=O)CSc2nc3cc(Cl)ccc3s2)n1	n	n	n	x	36	n
COc1ccc(S(=O)(=O)NC2CC3CCC2C3)cc1Cl (configuration not stated)	n	n	n	n	94.9	81.4
Cc1c(Br)c([N+](=O)[O-])nn1C(C)C(=O)Nc1ccc2c(c1)OCO2 (configuration not stated)	n	n	n	x	n	n
COCCn1c(C)cc(C(=O)COC(=O)c2c(C)nn(Cc3ccccc3)c2C)c1C	n	-5.91	n	n	n	n
Cc1ccc(C2=Nc3ccccc3NC(C)(c3ccc(C)o3)C2)o1 (configuration not stated)	n	-5.26	n	n	55.3	n
O=c1c2ccccc2[nH]c(=S)n1C1CCCCC1	n	x	n	n	n	n
COc1ccccc1-c1nnc(NC(=O)c2ccccc2F)o1	x	n	n	n	n	n
CCO[C@@H]1OC(C(=O)N2CCN(Cc3ccc4c(c3)OCO4)CC2)=C[C@H](C2CC2)[C@H]1CCCO	x	n	x	x	x	x
Cc1ccc(NS(=O)(=O)c2cc(C(=O)NCCSC3CCCCC3)ccc2C)cc1	n	-4.5	n	x	n	n
O=C1/C(=C/c2cccnc2)Oc2cc(OS(=O)(=O)c3ccc(F)cc3)ccc21	n	n	n	x	n	n
O=C(Nc1ccc(-c2noc(CCc3ccccc3)n2)cc1)c1cccnc1	-3.3	n	n	n	n	n
